For data set [1] the following is noted: 30 °C and pH 7.0; cited from earlier work.
Data set [2] in a line: Heat treatment of 3ketoLG and 3ketoMeβGlc in sodium phosphate buffer, HPLC. To be noted: sodium phosphate buffer 50 mM, pH 8.0, 60 min at 60 °C. It counts as physicochemical. The essentials: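 Samples are analysed by HPLC on a Shodex SUGAR KS-801 column (8.0 × 300 mm). Water is the eluent at 1 mL/min and 60 °C, with corona charged-aerosol detection. Chromatograms taken before and after heat treatment are compared.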

Data set [3] is described as follows: Stability of 3ketoLG in acid. Type of data set: physicochemical. To be noted: 100 °C, 1 h. The method in brief: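 Test ketosugar at 10 mM is dissolved in HCl (1, 10 or 100 mM) and held at 100 °C for 1 h. After cooling, samples are diluted 1:20 in water. Remaining ketosugar is quantified by HPLC (50 µL injection) on a KS-801 column with water eluent and charged-aerosol detection.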

Data set [4] is described as follows: Solubility in aqueous solution. Type of data set: physicochemical. Conditions: aqueous solution / reaction mixture.
Data set [5] can be described thus: Stability of 3ketoLG in buffer. It counts as physicochemical. Conditions: for k: 10 mM 3ketoLG; for Ea: linear regression of the Arrhenius equation. The essentials: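 Ketosugar is incubated at 30–70 °C in 50 mM sodium phosphate or 50 mM sodium acetate (pH 4.0, 5.0) buffers. At each time point, aliquots are diluted 1:20 into 1 mM acetic acid and quantified by HPLC. k comes from a single-exponential fit of the time course, and t1/2 = ln2/k. Ea at each pH comes from linear Arrhenius regression.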

Another data set addresses pyranose oxidase (P2O) (Trametes versicolor, UniProt P79076). Description: Measurement of P2O activity. It counts as biochemical, Coriolus sp. Conditions: for Km: P2O, LG: linear S–V relationship between 4 and 40 mM.
Where [6] appears, read: substrate 10 mM, 30 °C, MOPS-Na buffer 25 mM, pH 7.5.

“Also recorded” adds a separate entry of the source.

In general, half-life refers to the time needed for the level to fall by half in the phase considered. As to `O=C1CO[C@H](CO)[C@@H](O[C@@H]2O[C@H](CO)[C@@H](O)[C@H](O)[C@H]2O)[C@@H]1O` [1,5-anhydro-4-O-β-D-glucopyranosyl-D-fructose], the half-life in data set [1] is on record as 17 h.
On to `O=C1[C@@H](O)[C@@H]2OC[C@@H](O2)[C@H]1O` [3ketoLG, 1,6-anhydro-β-D-ribo-hexopyranos-3-ulose], for which the “Change on heat treatment (HPLC)” value in data set [2] is given as “significantly decreased”. Moreover, the “Decrease of 3ketoLG” value in data set [3] (1 mM HCl) is “No significant decrease”. In data set [3] (100 mM HCl), this compound returned a 3ketoLG remained greater than 90%. The Solubility result in data set [4] is on record as “poor solubility; also recorded: low solubility”. The k in data set [5] (pH 4.0, 70 °C, sodium acetate buffer 50 mM) was found to be 0.062 ± 0.002 h⁻¹; in data set [5] (pH 5.0, 70 °C, sodium acetate buffer 50 mM), 0.20 ± 0.01 h⁻¹; in data set [5] (pH 6.0, 40 °C, sodium phosphate buffer 50 mM), 0.028 ± 0.003 h⁻¹; in data set [5] (pH 6.0, 50 °C, sodium phosphate buffer 50 mM) it was 0.085 ± 0.005 h⁻¹; in data set [5] (pH 6.0, 60 °C, sodium phosphate buffer 50 mM), 0.32 ± 0.04 h⁻¹; in data set [5] (pH 6.0, 70 °C, sodium phosphate buffer 50 mM), 1.0 ± 0.1 h⁻¹. Besides, the k is 0.043 ± 0.003 h⁻¹ in data set [5] (pH 7.0, 30 °C, sodium phosphate buffer 50 mM); 0.13 ± 0.01 h⁻¹ in data set [5] (pH 7.0, 40 °C, sodium phosphate buffer 50 mM); 0.33 ± 0.02 h⁻¹ in data set [5] (pH 7.0, 50 °C, sodium phosphate buffer 50 mM); 1.7 ± 0.1 h⁻¹ in data set [5] (pH 7.0, 60 °C, sodium phosphate buffer 50 mM); 4.4 ± 0.1 h⁻¹ in data set [5] (pH 7.0, 70 °C, sodium phosphate buffer 50 mM); 0.083 ± 0.005 h⁻¹ in data set [5] (pH 8.0, 30 °C, sodium phosphate buffer 50 mM). Moreover, the k in data set [5] (pH 8.0, 40 °C, sodium phosphate buffer 50 mM) came to 0.21 ± 0.02 h⁻¹; in data set [5] (pH 8.0, 50 °C, sodium phosphate buffer 50 mM) it was 0.57 ± 0.03 h⁻¹; in data set [5] (pH 8.0, 60 °C, sodium phosphate buffer 50 mM), 3.0 ± 0.1 h⁻¹; in data set [5] (pH 8.0, 70 °C, sodium phosphate buffer 50 mM) it was 9.1 ± 0.4 h⁻¹. In addition, the Ea in data set [5] (pH 6.0) was 26.1 kcal/mol; in data set [5] (pH 7.0), 24.4 kcal/mol; in data set [5] (pH 8.0), 24.9 kcal/mol.
One may read the Km as the concentration of substrate that gives half-maximal velocity. Take `OC[C@H]1OC(O)[C@H](O)[C@@H](O)[C@@H]1O` (stereo partly drawn) [D-glucose]: on pyranose oxidase (P2O), the Km turned out to be 1000 µM. For the same compound, on pyranose oxidase (P2O) (setting [6]), the “Specific activity of P2O” value was 5.1 U/mg-solid. The “Specific activity of P2O relative to D-glucose” value on pyranose oxidase (P2O) (substrate 10 mM, 30 °C, MOPS-Na buffer 25 mM, pH 7.5, D-glucose = 100 %) was found to be 100%.
Take `O[C@@H]1[C@@H](O)[C@@H]2OC[C@@H](O2)[C@H]1O` [LG, 1,6-anhydro-β-D-glucopyranose]: the Michaelis-Menten constant (Km) on pyranose oxidase (P2O) is greater than 40000 µM. For the same compound, on pyranose oxidase (P2O) (setting [6]), the “Specific activity of P2O” value is 0.018 U/mg-solid.
Regarding `O=C[C@H](O)[C@@H](O)[C@H](O[C@@H]1O[C@H](CO)[C@@H](O)[C@H](O)[C@H]1O)[C@H](O)CO` [cellobiose], the “Oxidation by P2O” value on pyranose oxidase (P2O) is reported as “did not oxidize”.
The same measure, in the same setting: as for `COC1OC(CO)C(O)C(O)C1O` [methyl-α-D-glucopyrnaoside], the entry is “did not oxidize”.

The values above are taken from paper PMC8056934 (Journal of Applied Glycoscience, 2017).
